Reference: ChEMBL document CHEMBL4765324, “Synthesis and biological evaluation of novel quinoline-piperidine scaffolds as antiplasmodium agents” (Eur J Med Chem, 2020)

System: Plasmodium falciparum
Experiment: Resistance index, ratio of IC50 for antiplasmodial activity against chloroquine-resistant Plasmodium falciparum K1 to IC50 for antiplasmodial activity against chloroquine-sensitive Plasmodium falciparum NF54
Assay type: functional
Settings: not given
How it was run: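 Asexual blood-stage P. falciparum K1 and NF54 kept in continuous culture (modified Trager–Jensen). Growth read by parasite lactate dehydrogenase assay (modified Makler). Ten 2-fold dilutions in complete medium, from 10 μg/ml to 20 ng/ml (or 1 μg/ml to 2 ng/ml). Chloroquine as reference. Triplicate on one occasion. IC50s from non-linear dose-response fit. RI = IC50 K1/IC50 NF54.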

Going from `C=CCN1CCC(CNc2ccnc3ccccc23)C(C)(C)C1` (stereo not given) to `C=CCN1CCC(CNc2ccnc3cc(Cl)ccc23)C(C)(C)C1` (stereo not given), the “Ratio IC50” value rises from 0.3 to 1.7.

First: c1ccc(C23CCN(C2)C(CNc2ccnc4ccccc24)C3)cc1 (mixture of isomers)
Second: Clc1ccc2c(NCC3CC4(c5ccccc5)CCN3C4)ccnc2c1 (mixture of isomers)
The “Ratio IC50” value of the first is lower: 1.5 for the first, 1.6 for the second.

Compared with `Oc1cccc2ccc(CNCC3CC4(c5ccccc5)CCN3C4)nc12` (mixture of isomers), `C=CCN1C[C@@H](OCc2ccccc2)[C@@H](CNCc2ccc3ccccc3n2)C(C)(C)C1` (relative stereo) is lower in “Ratio IC50” value: 6.4 for the first, 1.8 for the second.

First: C=CCN1C[C@@H](OCc2ccccc2)[C@@H](CNc2ccnc3cc(Cl)ccc23)C(C)(C)C1 (relative stereo)
Second: C=CCN1C[C@@H](OCc2ccccc2)[C@@H](CNCc2ccnc3ccccc23)C(C)(C)C1 (relative stereo)
The “Ratio IC50” value of the first is higher: 2.2 for the first, 1.5 for the second.

With `C=CCN1C[C@@H](OCc2ccccc2)[C@@H](CNCc2cc3ccccc3nc2Cl)C(C)(C)C1` (relative stereo) the “Ratio IC50” value was 1.5.

System: not listed separately
Experiment: Selectivity index, ratio of IC50 for CHO cells to IC50 for antiplasmodial activity against chloroquine-sensitive Plasmodium falciparum NF54
Assay type: toxicity
Settings: hamster, CHO cells (cytotoxicity) versus Plasmodium falciparum NF54; read-out: Ratio IC50
How it was run: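 CHO cytotoxicity measured by MTT colorimetric assay, using the antiplasmodial stock solutions. Six 10-fold dilutions in complete medium, 100 to 0.001 μg/ml, with emetine as reference. Triplicate on one occasion. IC50 from non-linear dose-response fit. NF54 IC50 came from the parasite lactate dehydrogenase assay. SI = IC50 CHO/IC50 NF54.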

`C=CCN1C[C@@H](OCc2ccccc2)[C@@H](CNc2ccnc3cc(Cl)ccc23)C(C)(C)C1` (relative stereo) showed a selectivity ratio of 10100.
